Assay results pooled from the literature.
Each line is one published result; the experiments were not run side by side.
KIT A829P: Mast/stem cell growth factor receptor Kit (KIT, Homo sapiens, UniProt P10721, A829P)
KIT T670I/V559D: Mast/stem cell growth factor receptor Kit (KIT, Homo sapiens, UniProt P10721, T670I/V559D)
KIT D816H: Mast/stem cell growth factor receptor Kit (KIT, Homo sapiens, UniProt P10721, D816H)
KIT V559D: Mast/stem cell growth factor receptor Kit (KIT, Homo sapiens, UniProt P10721, V559D)
KIT L576P: Mast/stem cell growth factor receptor Kit (KIT, Homo sapiens, UniProt P10721, L576P)
KIT: Mast/stem cell growth factor receptor Kit (KIT, Homo sapiens, UniProt P10721)
KIT D816V: Mast/stem cell growth factor receptor Kit (KIT, Homo sapiens, UniProt P10721, D816V)
KIT autoinhibited: Mast/stem cell growth factor receptor Kit, autoinhibited (KIT, Homo sapiens, UniProt P10721)
KIT V559D/V654A: Mast/stem cell growth factor receptor Kit (KIT, Homo sapiens, UniProt P10721, V559D/V654A)

Structure (SMILES) | target | effect on | method | tested at | remaining binding [%]
c1cnn2ncc(-c3ccnc(N4CCC45COC5)n3)c2c1 | KIT A829P | binding |  | 1 µM | 61
O=C(c1ccc(Nc2ncc(Cl)c(-c3ccc(Cl)s3)n2)cc1)N1CCC(N2CCCC2)CC1 | KIT T670I/V559D | binding | competition with immobilised ligand | 1 µM | 0.75
Nc1ncc2c(n1)-c1c([nH]c3ccc(C#CC4CC4)cc13)CCCC2 | KIT T670I/V559D | binding | competition with immobilised ligand | 1 µM | 94
CN(CCCC(F)(F)F)c1nccc(-c2cnn3ncccc23)n1 | KIT D816H | binding |  | 1 µM | 77
CCN1CCN(Cc2ccc(C(=O)Nc3ccc(C)c(Oc4ccc5c(c4)CC(=O)N5)c3)cc2C(F)(F)F)CC1 | KIT A829P | binding | competition with immobilised ligand | 1 µM | 100
C[C@@H](c1cccc(C#N)c1)n1cc(Cl)cc(C(N)=O)c1=N | KIT D816H | cell-free assay | competition with immobilised ligand | 1 µM | 100
COc1cnc(Nc2cccc(S(N)(=O)=O)c2)nc1N1CCN(c2ccccc2)CC1 | KIT D816H | binding | competition with immobilised ligand | 1 µM | 66
CC(C)(O)c1cncc(-c2nc3ccc(F)cc3n2C2CC2)c1 | KIT A829P | cell-free assay | competition with immobilised ligand | 1 µM | 100
O=C(c1ccc(Nc2nccc(-c3cc4ccccc4s3)n2)cc1)N1CCC(N2CCCC2)CC1 | KIT D816H | binding | competition with immobilised ligand | 1 µM | 18
O=C(Nc1c[nH]nc1C(=O)NC1CCNCC1)c1cc(F)cc(F)c1 | KIT V559D | binding | competition with immobilised ligand | 1 µM | 100
COc1ncc2cc3ccccc3nc2c1C#N | KIT L576P | cell-free assay | competition with immobilised ligand | 5 µM | 100
C=CC(=O)N1CCC(C(=O)NCC(=O)N2CCN(c3nc(-c4cnc(N)nc4C(F)F)nc(N4CCOCC4)n3)CC2)CC1 | KIT | binding | competition with immobilised ligand | 1 µM | 93
c1cncc(-c2cccc(Nc3nccc(NC4CCCCC4)n3)c2)c1 | KIT D816V | binding | competition with immobilised ligand | 10 µM | 0.75
CN(C)c1nccc(-c2cnn3ncccc23)n1 | KIT A829P | binding |  | 1 µM | 81
CC(C)(C)c1ccc(-c2nc(CBr)nn2-c2cccc(O)c2)cc1 | KIT | cell-free assay | competition with immobilised ligand | 10 µM | 97
Cc1cnc(Nc2ccc(C(=O)N3CCC(N4CCCC4)CC3)cc2)nc1-c1cc2ccccc2s1 | KIT D816H | binding | competition with immobilised ligand | 1 µM | 7.8
CCCCN(CCCC)C(=O)CN1C[C@H](c2cc(OC)c3c(c2)OCO3)[C@@H](C(=O)O)[C@@H]1CC(C)(C)CCC | KIT D816V | cell-free assay | competition with immobilised ligand | 1 µM | 100
CN(C)c1ncc(F)c(-c2cnn3ncccc23)n1 | KIT autoinhibited | binding |  | 1 µM | 73

Structure (SMILES) | target | effect on | method | tested at | remaining binding [%]
CNC(=O)[C@@H]1CC[C@@H](n2c(-c3ccc4cnccc4c3)nc3ccc(C(=O)NCc4cccc(C(N)=O)c4)cc32)C1 | KIT V559D/V654A | binding | competition with immobilised ligand | 1 µM | 96
CO[C@H]1CC[C@H](CNc2ccc(S(=O)(=O)NC(=O)c3ccc(N4CCN(CC5=C(c6ccc(Cl)cc6)CC(C)(C)CC5)CC4)cc3Oc3cnc4[nH]ccc4c3)cc2[N+](=O)[O-])CC1 | KIT V559D | cell-free assay | competition with immobilised ligand | 1 µM | 99
CN1CCN(c2ccc(Nc3nccc(-c4ccccc4)n3)cc2C(F)(F)F)CC1 | KIT V559D/V654A | binding |  | 10 µM | 4
C[C@H]1CCN(c2nccc(-c3cnn4ncccc34)n2)C1 | KIT T670I/V559D | binding |  | 1 µM | 98
O=C(N1CCS(=O)(=O)CC1)N1C[C@H](c2ccc(OC(F)(F)F)cc2)C[C@H](c2nc(C3CC3)no2)C1 | KIT V559D/V654A | cell-free assay | competition with immobilised ligand | 1 µM | 100
CN(c1nccc(-c2cnn3ncccc23)n1)C1CC1 | KIT D816V | binding |  | 1 µM | 85
Cc1cc(NC(=O)c2cccc(S(F)(F)(F)(F)F)c2)cc(-n2ccn3nc(-c4cccnc4)cc23)c1 | KIT autoinhibited | cell-free assay | competition with immobilised ligand | 1 µM | 70.3
CN1CCN(c2ccc(Nc3nccc(-c4cccc([N+](=O)[O-])c4)n3)cc2C(F)(F)F)CC1 | KIT D816H | binding |  | 10 µM | 2.8
COc1cnc(Nc2cccc(S(N)(=O)=O)c2)nc1N1CCN(c2ccccc2)C(=O)C1 | KIT D816V | binding | competition with immobilised ligand | 1 µM | 90
CN(C)c1nccc(-c2cnc3ncccn23)n1 | KIT V559D | binding |  | 1 µM | 81
O=C(NCCCN1CCOCC1)c1ccc(Nc2ncc(Cl)c(-c3ccc(Cl)s3)n2)cc1 | KIT T670I/V559D | binding | competition with immobilised ligand | 1 µM | 2.3
NS(=O)(=O)c1cc(NC(=O)C2(c3ccccc3Cl)CC2)ccc1Oc1cccc(Cl)c1 | KIT A829P | cell-free assay | competition with immobilised ligand | 1 µM | 69
Cc1cnn2ncc(-c3ccnc(N(C)C)n3)c2c1 | KIT V559D | binding |  | 1 µM | 100
C[C@@H](c1ccc(-n2cnc3c(N)ncnc32)cc1)N1CCc2nn(C)c(Cc3ccccc3)c2C1=O | KIT T670I/V559D | binding | competition with immobilised ligand | 0.1 µM | 99
O=C(c1ccc(Nc2ncc(Cl)c(-c3cc4ccccc4s3)n2)cc1)N1CCC(N2CCCC2)CC1 | KIT T670I/V559D | binding | competition with immobilised ligand | 1 µM | 17
O=C(NCC1CCOCC1)c1n[nH]cc1NC(=O)c1c(F)cccc1F | KIT L576P | binding | competition with immobilised ligand | 1 µM | 100
C[C@H](NC(=O)c1cnc2n1[C@](C)(Cc1ccc(C#N)cc1)C(=O)N2c1cc(Cl)c(F)c(Cl)c1)C(=O)NC1(c2ccccn2)CC1 | KIT D816H | cell-free assay | competition with immobilised ligand | 1 µM | 100
O=C(NCCCN1CCOCC1)c1ccc(Nc2nccc(-c3cc4ccccc4s3)n2)cc1 | KIT A829P | binding | competition with immobilised ligand | 1 µM | 36
